The target in series [1] is Cytochrome P450 3A4 (Homo sapiens, UniProt P08684). The series is described as follows: Inhibition of CYP3A4 in human liver microsomes using testosterone as substrate preincubated for 5 mins followed by NADPH addition and measured after 5 mins by LC/MS analysis. In kind it is ADME, Microsome. (Microsomes from liver hold many membrane-bound enzymes, among them those of drug oxidation.)

A short description of series [2]: Downregulation of KLK3 gene expression in human VCaP cells at 1 nM incubated for 24 hrs by qRT-PCR analysis. In kind it is functional. The gist of the method:
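VCaP cells (ATCC) grown in DMEM with Glutamax plus 10% FBS at 37 °C, 5% CO2. Cells treated 24 h; KLK3 mRNA measured by qRT-PCR, expression by comparative CT method, normalised to GAPDH (ΔCT) and then to vehicle control (ΔΔCT).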
(Quantitative PCR measures a nucleic acid by following its amplification.)

Series [3] is described as follows: Metabolic stability in rat liver microsomes assessed as half life at 1 uM measured upto 45 mins in presence of NADPH by LC-MS/MS analysis. In kind it is ADME, Microsome. As to conditions: 0.75 h. The gist of the method:
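Pooled liver microsomes from each species: 1 μM compound with 0.5 mg/mL microsomes and 1.7 mM NADPH in 0.1 M K-phosphate, pH 7.4, 5 mM MgCl2, 37 °C. Sampled at 0, 5, 10, 15, 30 and 45 min with cold ACN quench. No-NADPH incubation as negative control; ketanserin as positive control. LC-MS/MS; half-life from ln(remaining) versus time.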

A short description of series [4]: AUC(0 to t) in Beagle dog at 3 mg/kg, po measured up to 24 hrs by LC-MS/MS analysis. It counts as ADME, organism-based, Canis lupus familiaris. More on the design: time < 24 hrs, dose 3 mg/kg, route po. As to conditions: in vivo. The gist of the method:
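Male Beagle dogs dosed orally at 3 mg/kg in 90% PEG400 + 10% Cremophor.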

In series [5] the test system is VCaP. The series is described as follows: Induction of androgen receptor degradation in human VCaP cells at 100 nM pretreated with MLN4924 for 2 hrs followed by compound addition and 3 hrs by Western blot analysis. It counts as functional, cell-based. As to conditions: time 5.0 hrs. The gist of the method:
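LNCaP or VCaP cells pretreated 2 h with DMSO, ARi-12 (10 μM), thalidomide (10 μM), MG-132 (3 μM) or MLN4924 (0.5 μM), then given degrader at 100 nM for 3 h. AR measured by Western blot with GAPDH as loading control.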

A short description of series [6]: Plasma protein binding in human at 1 uM after 5 hrs by equilibrium dialysis based LC-MS/MS analysis. In kind it is ADME, cell-free. The gist of the method:
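Equilibrium dialysis of pooled plasma of each species spiked at 1 μM against 0.1 M sodium phosphate, pH 7.4. 5 h at 37 °C with shaking at 60 rpm. Both sides matrix-matched, ACN/IS quench, LC/MS. % bound = 100 − (buffer/plasma peak-area ratio × 100); recovery also calculated. Warfarin as reference.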
(Equilibrium dialysis compares concentrations on both sides of a semipermeable membrane.)

A short description of series [7]: AUC(0 to t) in Beagle dog at 1 mg/kg, iv measured upto 24 hrs by LC-MS/MS analysis. In kind it is ADME, organism-based, Canis lupus familiaris. More on the design: time < 24 hrs, dose 1 mg/kg, route iv. As to conditions: in vivo. The gist of the method:
(§1)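 Male ICR mice (2 mg/kg), male SD rats (1 mg/kg) or male Beagle dogs (1 mg/kg) given a single intravenous dose in 10% PEG400 + 90% PBS adjusted to pH 8.0 with NaOH.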

In series [8] the test system is VCaP. As to the kind of experiment: Growth inhibition in human VCaP cells incubated for 4 days by WST-8 assay. As to conditions: 96 h. It counts as functional, cell-based.
Series [9] concerns the target Androgen receptor (Homo sapiens) (UniProt P10275). The series is described as follows: In vivo induction of androgen receptor degradation in human VCaP cells xenografted in CB17 SCID mouse assessed as reduction in AR protein level at 12.5 mg/kg, po measured after 24 hrs by Western blotting analysis. Also noted: scale not given: the % may be the effect or the level left.

A short description of series [10]: Metabolic stability in dog plasma assessed as half life at 1 uM measured upto 120 mins by LC-MS/MS analysis. Conditions: 2 h. In kind it is ADME, cell-free, Canis lupus familiaris. The gist of the method: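 Compound at 1 μM final in pre-warmed plasma of each species, 37 °C for up to 2 h. ACN/IS quench at 0, 5, 15, 30, 60 and 120 min; LC/MS. Procaine as reference (benfluorex for rat). t1/2 = 0.693/slope of ln(fraction remaining) versus time.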

Series [11] can be described thus: Clearance in Sprague-Dawley rat at 1 mg/kg, iv measured upto 24 hrs by LC-MS/MS analysis. Conditions: in vivo. In kind it is ADME, organism-based. The gist of the method:
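Male Sprague Dawley rats received a single intravenous dose of 1 mg/kg, formulated in 10% PEG400 + 90% PBS adjusted to pH 8.0 with 0.5 N NaOH.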

Series [12] is described as follows: Oral bioavailability in Beagle dog at 3 mg/kg measured up to 24 hrs by LC-MS/MS analysis. It counts as ADME, organism-based, Canis lupus familiaris. Conditions: in vivo. The gist of the method:
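Male Beagle dogs. IV 1 mg/kg in 10% PEG400 + 90% PBS (pH 8.0); PO 3 mg/kg in 90% PEG400 + 10% Cremophor. Plasma PK to 24 h; F from IV and PO exposure.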

In series [13] the target is T1, Androgen receptor (Homo sapiens) (UniProt P10275).
T1 sequence (whole entry): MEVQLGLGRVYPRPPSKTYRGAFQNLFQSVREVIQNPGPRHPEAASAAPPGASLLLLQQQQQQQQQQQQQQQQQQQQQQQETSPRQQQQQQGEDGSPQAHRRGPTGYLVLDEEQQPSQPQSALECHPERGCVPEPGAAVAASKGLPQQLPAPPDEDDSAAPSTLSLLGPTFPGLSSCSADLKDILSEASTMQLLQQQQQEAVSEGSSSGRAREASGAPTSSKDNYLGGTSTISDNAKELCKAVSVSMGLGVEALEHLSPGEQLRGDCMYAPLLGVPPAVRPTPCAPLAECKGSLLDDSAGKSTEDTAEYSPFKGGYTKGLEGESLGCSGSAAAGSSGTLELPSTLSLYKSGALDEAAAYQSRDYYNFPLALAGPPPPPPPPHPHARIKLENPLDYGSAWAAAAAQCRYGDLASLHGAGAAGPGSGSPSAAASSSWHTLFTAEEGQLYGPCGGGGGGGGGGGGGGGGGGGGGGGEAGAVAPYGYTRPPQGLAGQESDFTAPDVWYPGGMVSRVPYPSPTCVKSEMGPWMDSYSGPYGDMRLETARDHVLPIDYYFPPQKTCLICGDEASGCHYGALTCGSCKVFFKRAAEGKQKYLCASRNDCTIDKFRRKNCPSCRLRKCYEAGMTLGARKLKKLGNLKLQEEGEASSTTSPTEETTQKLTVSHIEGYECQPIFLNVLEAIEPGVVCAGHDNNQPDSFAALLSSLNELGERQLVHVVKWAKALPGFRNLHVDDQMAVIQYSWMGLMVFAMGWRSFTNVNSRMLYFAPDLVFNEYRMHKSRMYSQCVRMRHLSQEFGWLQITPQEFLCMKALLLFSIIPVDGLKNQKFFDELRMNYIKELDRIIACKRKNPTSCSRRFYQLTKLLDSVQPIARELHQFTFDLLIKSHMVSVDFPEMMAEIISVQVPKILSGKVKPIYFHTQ
The series is described as follows: Induction of androgen receptor degradation in human VCaP cells at 0.01 uM after 24 hrs by Western blotting analysis relative to control. In kind it is cell-based. The gist of the method: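 VCaP cells treated for 24 h at 10, 100 or 1000 nM. AR protein measured by Western blotting.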

Series [14] can be described thus: Clearance in Beagle dog at 1 mg/kg, iv measured upto 24 hrs by LC-MS/MS analysis. In kind it is ADME, organism-based, Canis lupus familiaris. As to conditions: in vivo. The gist of the method: as §1

By IC50 is commonly meant the point on the concentration scale where inhibition reaches its midpoint. What is called clearance is the volume of plasma or blood freed of the substance per unit of time.

The source made the active and inactive calls. No cut-off for these calls is given here. Where only a bound is given, the exact number is not on record here.

Sequence of Cytochrome P450 3A4 (P08684 whole entry): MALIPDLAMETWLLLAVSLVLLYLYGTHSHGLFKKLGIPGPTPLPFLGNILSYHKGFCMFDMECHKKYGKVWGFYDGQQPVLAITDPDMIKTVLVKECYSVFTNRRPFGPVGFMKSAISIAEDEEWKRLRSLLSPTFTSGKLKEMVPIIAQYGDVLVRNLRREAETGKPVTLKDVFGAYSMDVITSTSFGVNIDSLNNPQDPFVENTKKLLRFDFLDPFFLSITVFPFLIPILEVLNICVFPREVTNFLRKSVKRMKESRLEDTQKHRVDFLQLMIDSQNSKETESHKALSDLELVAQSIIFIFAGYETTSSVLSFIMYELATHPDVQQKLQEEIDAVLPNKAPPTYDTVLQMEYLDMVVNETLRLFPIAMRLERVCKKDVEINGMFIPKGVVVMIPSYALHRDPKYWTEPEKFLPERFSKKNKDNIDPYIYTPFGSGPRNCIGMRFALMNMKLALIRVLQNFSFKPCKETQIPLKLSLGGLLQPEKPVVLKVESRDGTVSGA

As to `C[C@H]1CC2(CCN(c3ccc(C(=O)N4CCN(C5CN(c6ccc7c(c6)C(=O)N(C6CCC(=O)NC6=O)C7=O)C5)CC4)cc3)CC2)CN1c1ccc(C#N)c(Cl)c1` (some centres undefined), the IC50 is over 10000 nM in [1] and 10 nM in [8]. Besides, the Activity is 51% in [2], over 95% in series [9] and over 95% in series [13]. For the same molecule, the values for the t1/2 in series [3] and in series [10] were over 1 h and over 2 h, respectively. The figures for the AUCt in [4] and in series [7] were 4460 ng·h/mL and 3240 ng·h/mL, respectively. Further, the outcome in series [5] was inactive. In series [6], this molecule displayed a PPB of 99.1%. In addition, the figures for the clearance in series [11] and in series [14] were 10.2 mL/min/kg and 4.6 mL/min/kg, respectively. This molecule also had a F in series [12] of 46%.

For the origin of these results see ChEMBL document CHEMBL5331127, “Discovery of ARD-2051 as a Potent and Orally Efficacious Proteolysis Targeting Chimera (PROTAC) Degrader of Androgen Receptor for the Treatment of Advanced Prostate Cancer” (J Med Chem, 2023).
